The values below come from ChEMBL document CHEMBL1122622, “Carbocyclic analogues of xylofuranosylpurine nucleosides. Synthesis and antitumor activity” (J Med Chem, 1984).

The assay has as its system Mus musculus. Kind of assay: Compound was tested for antileukemic activity in P388 leukemia mice when administered a dose of 100 mg/kg/day; IA means inactive. The format is functional, organism-based. In short, it runs like this: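 BDF1 male mice, eight per group, implanted ip with 10⁶ P388 leukemia cells. Drug given ip in 0.5 mL saline. Schedules varied between groups; the 100 mg/kg/day regimen was dosed qd 1-9.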

Active and inactive are the calls of the source. The calls are words filed in the database; no cut-off is given here.

As to `Nc1ncnc2c1ncn2[C@@H]1C[C@H](CO)[C@@H](O)[C@H]1O`, the result was inactive.
